Test results published in ChEMBL document CHEMBL5126644, “Synthesis and Structural Characterization of Novel Trihalo-sulfone Inhibitors of WNK1” (ACS Med Chem Lett, 2022).
Activity calls are given as the source filed them. No cut-off for these calls is given here.

Tests used:
[1] = biological target: T1, Serine/threonine-protein kinase WNK1 (Homo sapiens, UniProt Q9H4A3); experiment: Inhibition of TEV cleavage site-fused His6-tagged WNK1 (194 to 483 residues) (unknown origin) expressed in Rosetta (DE3) cells using GST-OSR1(314 to 344) peptide as substrate incubated for 2 hrs by kinase-glo luminescence assay
Target sequence in this assay (Q9H4A3 whole entry, the tested form may be a part): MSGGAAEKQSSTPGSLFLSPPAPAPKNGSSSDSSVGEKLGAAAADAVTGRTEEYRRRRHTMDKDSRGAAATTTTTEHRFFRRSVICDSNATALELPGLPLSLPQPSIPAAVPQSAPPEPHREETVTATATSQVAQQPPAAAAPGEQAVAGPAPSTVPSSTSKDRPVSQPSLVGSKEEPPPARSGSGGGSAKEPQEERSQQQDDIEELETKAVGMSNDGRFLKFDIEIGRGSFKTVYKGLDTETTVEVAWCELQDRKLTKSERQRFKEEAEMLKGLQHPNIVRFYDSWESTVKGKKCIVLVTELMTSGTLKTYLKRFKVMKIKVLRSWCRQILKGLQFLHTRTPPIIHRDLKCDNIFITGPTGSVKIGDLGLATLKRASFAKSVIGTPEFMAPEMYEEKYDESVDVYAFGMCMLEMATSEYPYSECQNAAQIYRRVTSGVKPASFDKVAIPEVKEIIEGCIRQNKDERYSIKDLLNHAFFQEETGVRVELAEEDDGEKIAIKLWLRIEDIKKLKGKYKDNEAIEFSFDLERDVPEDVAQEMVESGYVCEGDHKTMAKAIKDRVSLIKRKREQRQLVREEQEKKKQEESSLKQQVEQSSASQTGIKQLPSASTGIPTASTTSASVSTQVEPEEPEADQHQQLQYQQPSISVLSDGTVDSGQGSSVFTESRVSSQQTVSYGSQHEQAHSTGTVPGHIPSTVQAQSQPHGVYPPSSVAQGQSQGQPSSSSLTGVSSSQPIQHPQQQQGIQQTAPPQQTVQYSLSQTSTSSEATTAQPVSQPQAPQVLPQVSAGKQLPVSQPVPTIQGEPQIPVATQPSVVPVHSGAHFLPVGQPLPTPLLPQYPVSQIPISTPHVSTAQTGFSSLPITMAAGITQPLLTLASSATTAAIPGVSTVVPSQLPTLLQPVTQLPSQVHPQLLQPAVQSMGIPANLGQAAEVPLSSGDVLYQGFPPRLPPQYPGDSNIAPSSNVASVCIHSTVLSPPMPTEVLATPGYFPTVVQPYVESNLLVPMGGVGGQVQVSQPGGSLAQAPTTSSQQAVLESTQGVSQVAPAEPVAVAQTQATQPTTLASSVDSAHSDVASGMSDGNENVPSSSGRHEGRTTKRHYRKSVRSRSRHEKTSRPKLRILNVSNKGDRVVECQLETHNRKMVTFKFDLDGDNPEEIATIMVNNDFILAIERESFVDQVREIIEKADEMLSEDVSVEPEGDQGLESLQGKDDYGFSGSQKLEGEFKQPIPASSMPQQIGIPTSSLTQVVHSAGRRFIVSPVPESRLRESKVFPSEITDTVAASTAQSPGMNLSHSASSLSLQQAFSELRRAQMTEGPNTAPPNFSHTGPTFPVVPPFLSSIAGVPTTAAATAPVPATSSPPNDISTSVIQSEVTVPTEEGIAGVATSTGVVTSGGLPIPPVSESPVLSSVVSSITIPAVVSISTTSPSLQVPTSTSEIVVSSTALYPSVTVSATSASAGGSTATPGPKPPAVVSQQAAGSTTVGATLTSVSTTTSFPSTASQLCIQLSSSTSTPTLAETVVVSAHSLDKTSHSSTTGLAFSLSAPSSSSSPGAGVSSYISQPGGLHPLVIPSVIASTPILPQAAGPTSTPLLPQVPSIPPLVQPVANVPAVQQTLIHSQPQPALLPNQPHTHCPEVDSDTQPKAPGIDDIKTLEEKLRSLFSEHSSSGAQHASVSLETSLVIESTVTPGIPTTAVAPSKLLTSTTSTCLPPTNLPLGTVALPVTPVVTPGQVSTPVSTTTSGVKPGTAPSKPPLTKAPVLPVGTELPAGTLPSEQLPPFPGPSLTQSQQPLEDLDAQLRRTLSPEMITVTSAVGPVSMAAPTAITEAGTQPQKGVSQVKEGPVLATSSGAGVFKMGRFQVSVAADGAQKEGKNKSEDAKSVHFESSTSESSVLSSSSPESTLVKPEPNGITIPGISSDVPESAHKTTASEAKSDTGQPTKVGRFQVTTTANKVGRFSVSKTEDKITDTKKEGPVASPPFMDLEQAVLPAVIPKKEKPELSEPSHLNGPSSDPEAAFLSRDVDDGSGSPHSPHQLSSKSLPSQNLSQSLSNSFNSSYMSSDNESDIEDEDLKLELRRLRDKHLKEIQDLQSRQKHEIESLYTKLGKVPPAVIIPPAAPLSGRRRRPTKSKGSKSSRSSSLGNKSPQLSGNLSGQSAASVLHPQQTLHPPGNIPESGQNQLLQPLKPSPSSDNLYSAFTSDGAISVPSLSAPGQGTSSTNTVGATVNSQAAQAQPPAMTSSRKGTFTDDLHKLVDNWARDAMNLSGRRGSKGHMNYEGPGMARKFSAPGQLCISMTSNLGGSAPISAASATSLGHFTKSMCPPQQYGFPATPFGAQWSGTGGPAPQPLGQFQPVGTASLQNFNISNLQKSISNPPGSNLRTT

[2] = biological target: T1, Serine/threonine-protein kinase WNK1; experiment: Inhibition of TEV cleavage site-fused His6-tagged WNK1 (194 to 483 residues) (unknown origin) expressed in Rosetta (DE3) cells using GST-OSR1(314 to 344) peptide as substrate measured after 30 mins by [gamma-32P]-ATP based liquid scintillation counting analysis; assay type: biochemical
Method in brief: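 Radiometric kinase assay using [γ-32P]ATP at low enzyme concentration. It was chosen over the luminescence format for more precise IC50 determination.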
Target sequence in this assay (Q9H4A3 whole entry, the tested form may be a part): as above

[3] = biological target: T1, Serine/threonine-protein kinase WNK1; experiment: Inhibition of WNK1 (unknown origin) at 10 uM relative to control
Target sequence in this assay (Q9H4A3 whole entry, looked up, the tested form may be a part): as the sequence (Q9H4A3 whole entry, the tested form may be a part) above

[4] = biological target: Serine/threonine-protein kinase WNK2 (Homo sapiens) (UniProt Q9Y3S1); experiment: Inhibition of WNK2 (unknown origin) at 10 uM relative to control
[5] = biological target: Mitogen-activated protein kinase 9 (Homo sapiens) (UniProt P45984); experiment: Inhibition of JNK2 (unknown origin) at 10 uM
[6] = biological target: Mitogen-activated protein kinase 10 (Homo sapiens) (UniProt P53779); experiment: Inhibition of JNK3 (unknown origin) at 10 uM
[7] = biological target: T1, Serine/threonine-protein kinase WNK1; experiment: Inhibition of WNK1 in human MDA-MB-231 cells assessed as reduction in OSR1 phosphorylation measured after 24 hrs by Western blot analysis; assay type: cell-based
Method in brief: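 Endogenous OSR1 phosphorylation was measured in MDA-MB-231 breast cancer cells. Experiments were run in triplicate, and an IC50 was derived from the phosphorylation read-out.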
Target sequence in this assay (Q9H4A3 whole entry, the tested form may be a part): as above

[8] = tested on: MDA-MB-231; experiment: Cytotoxicity against human MDA-MB-231 cells assessed as cell viability up to 12 uM measured after 24 hrs; assay type: toxicity, cell-based; settings: mda-mb-231, 24 h
[9] = biological target: Serine/threonine-protein kinase WNK3 (Homo sapiens) (UniProt Q9BYP7); experiment: Inhibition of WNK3 (unknown origin) at 10 uM relative to control
[10] = species: Homo sapiens; experiment: Selectivity ratio of IC50 for WNK3 (118 to 409 residues) (unknown origin) expressed in Escherichia coli BL21 DE3 to IC50 for TEV cleavage site-fused His6-tagged WNK1 (194 to 483 residues) (unknown origin) expressed in Rosetta (DE3) cells

Sequence of Serine/threonine-protein kinase WNK2 (Homo sapiens) (Q9Y3S1 whole entry): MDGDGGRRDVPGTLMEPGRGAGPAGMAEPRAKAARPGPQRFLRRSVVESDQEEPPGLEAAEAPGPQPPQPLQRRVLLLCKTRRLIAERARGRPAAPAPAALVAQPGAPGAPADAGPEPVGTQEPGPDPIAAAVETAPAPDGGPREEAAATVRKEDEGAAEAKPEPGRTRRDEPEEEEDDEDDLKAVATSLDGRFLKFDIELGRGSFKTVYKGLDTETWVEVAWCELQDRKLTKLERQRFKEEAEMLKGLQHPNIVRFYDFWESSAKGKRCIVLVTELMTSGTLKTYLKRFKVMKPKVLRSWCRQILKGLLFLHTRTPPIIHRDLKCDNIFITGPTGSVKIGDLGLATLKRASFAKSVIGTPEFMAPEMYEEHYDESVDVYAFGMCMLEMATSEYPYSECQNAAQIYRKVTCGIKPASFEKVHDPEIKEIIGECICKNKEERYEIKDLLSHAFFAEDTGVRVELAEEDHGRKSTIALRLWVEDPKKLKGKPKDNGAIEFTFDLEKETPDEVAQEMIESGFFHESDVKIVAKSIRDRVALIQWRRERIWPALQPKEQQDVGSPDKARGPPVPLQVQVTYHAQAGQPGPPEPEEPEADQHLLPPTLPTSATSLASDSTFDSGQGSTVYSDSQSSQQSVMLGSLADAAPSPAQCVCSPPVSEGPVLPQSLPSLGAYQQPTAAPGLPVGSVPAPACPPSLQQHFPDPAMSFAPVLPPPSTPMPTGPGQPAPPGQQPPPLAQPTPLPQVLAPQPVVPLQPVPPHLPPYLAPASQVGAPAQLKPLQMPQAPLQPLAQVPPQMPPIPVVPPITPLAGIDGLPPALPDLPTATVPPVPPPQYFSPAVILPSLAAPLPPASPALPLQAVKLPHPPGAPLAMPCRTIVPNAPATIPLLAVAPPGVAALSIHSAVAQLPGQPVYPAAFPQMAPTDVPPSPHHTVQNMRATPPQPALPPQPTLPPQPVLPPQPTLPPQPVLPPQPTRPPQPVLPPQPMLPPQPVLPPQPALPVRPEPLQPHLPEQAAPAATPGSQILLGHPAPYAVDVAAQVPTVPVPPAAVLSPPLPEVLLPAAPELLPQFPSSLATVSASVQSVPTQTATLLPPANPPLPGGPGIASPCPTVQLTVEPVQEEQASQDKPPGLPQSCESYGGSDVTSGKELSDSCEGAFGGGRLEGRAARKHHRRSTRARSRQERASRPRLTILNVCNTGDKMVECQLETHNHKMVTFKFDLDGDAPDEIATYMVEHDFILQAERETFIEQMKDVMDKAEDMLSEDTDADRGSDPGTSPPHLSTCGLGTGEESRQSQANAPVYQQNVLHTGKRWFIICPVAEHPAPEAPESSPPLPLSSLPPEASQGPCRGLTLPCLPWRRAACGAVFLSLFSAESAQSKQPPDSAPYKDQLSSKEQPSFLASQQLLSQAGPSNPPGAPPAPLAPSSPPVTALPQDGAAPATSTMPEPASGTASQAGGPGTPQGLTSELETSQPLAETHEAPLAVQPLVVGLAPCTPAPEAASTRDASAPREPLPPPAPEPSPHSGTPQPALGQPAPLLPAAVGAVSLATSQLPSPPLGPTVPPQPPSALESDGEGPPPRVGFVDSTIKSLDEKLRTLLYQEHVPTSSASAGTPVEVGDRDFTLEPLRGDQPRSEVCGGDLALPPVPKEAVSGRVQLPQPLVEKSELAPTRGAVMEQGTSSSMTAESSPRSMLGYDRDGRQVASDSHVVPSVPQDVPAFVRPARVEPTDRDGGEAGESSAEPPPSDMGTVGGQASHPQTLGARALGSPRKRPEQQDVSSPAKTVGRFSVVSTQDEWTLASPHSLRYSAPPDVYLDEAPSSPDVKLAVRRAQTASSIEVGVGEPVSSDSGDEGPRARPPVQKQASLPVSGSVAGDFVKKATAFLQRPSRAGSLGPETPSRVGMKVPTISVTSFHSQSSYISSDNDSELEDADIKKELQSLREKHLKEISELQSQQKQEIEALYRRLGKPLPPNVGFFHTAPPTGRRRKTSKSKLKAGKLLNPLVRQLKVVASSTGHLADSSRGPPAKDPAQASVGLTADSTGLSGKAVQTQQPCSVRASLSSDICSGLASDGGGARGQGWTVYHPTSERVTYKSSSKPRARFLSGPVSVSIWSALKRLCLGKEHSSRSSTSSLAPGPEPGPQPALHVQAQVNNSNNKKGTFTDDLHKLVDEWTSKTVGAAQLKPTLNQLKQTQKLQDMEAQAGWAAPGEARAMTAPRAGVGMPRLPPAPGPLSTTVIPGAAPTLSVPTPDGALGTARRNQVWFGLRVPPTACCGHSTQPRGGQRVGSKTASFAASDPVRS

Row | Compound | IC50 [1] [µM] | IC50 [2] [µM] | other results
1 | O=[N+]([O-])c1cc(S(=O)(=O)C(Cl)(Cl)Br)ccc1Nc1ccccc1 | 76 | 7.2 | 
2 | O=[N+]([O-])c1cc(S(=O)(=O)C(Cl)(Cl)Br)ccc1NCc1ccco1 | 15 | 5 | 
3 | O=[N+]([O-])c1cc(S(=O)(=O)C(Cl)(Cl)Br)ccc1NCCCc1ccccc1 | 79 | 6 | inhibition [3]: 20%; inhibition [4]: 20%; inhibition [5]: Active; inhibition [6]: Active
4 | O=[N+]([O-])c1ccccc1NC1CCCCC1 | > 1000 |  | 
5 | O=S(=O)(c1ccc(NC2CCCCC2)cc1)C(Cl)(Cl)Br | > 1000 |  | 
6 | CN1CCN(c2ccc(S(=O)(=O)C(Cl)(Cl)Br)cc2[N+](=O)[O-])CC1 | > 1000 |  | 

Further lines, with some results ahead:

Row | IC50 [1] [µM] | IC50 [2] [µM] | Compound | other results
7 | > 1000 |  | CCS(=O)(=O)c1ccc(NC2CCCCC2)c([N+](=O)[O-])c1 | 
8 | 4 | 1.6 | O=[N+]([O-])c1cc(S(=O)(=O)C(Cl)(Cl)Br)ccc1NC1CCCCC1 | IC50 [7]: 4.3 µM; Activity [8]: Non-Toxic; inhibition [3]: 20%; inhibition [9]: 20%; Ratio IC50 [10]: 10
9 | > 1000 |  | O=[N+]([O-])c1cc(S(=O)(=O)C(Cl)Cl)ccc1NC1CCCCC1 | 
10 | 93 | 6.5 | O=[N+]([O-])c1cc(S(=O)(=O)C(Cl)(Cl)Br)ccc1NC1CCCC1 | 
11 | > 1000 |  | O=[N+]([O-])c1cc(S(=O)(=O)C(Cl)(Cl)Cl)ccc1NC1CCCCC1 | 
12 | > 1000 |  | CS(=O)(=O)c1ccc(NC2CCCCC2)c([N+](=O)[O-])c1 | 
13 | > 1000 | > 1000 | O=[N+]([O-])c1cc(S(=O)(=O)C(F)(F)F)ccc1NC1CCCCC1 | 
